Data from ChEMBL document CHEMBL3751835, “Discovery of the imidazole-derived GPR40 agonist AM-3189” (Bioorg Med Chem Lett, 2016).
Calls of active or inactive are those of the source. The calls are words filed in the database; no cut-off is given here.

Key:
[1] = molecular target: Free fatty acid receptor 1 (Rattus norvegicus, UniProt Q8K3T4); assay: Agonist activity at rat GPR40 in presence of 0.01% human serum albumin
[2] = Volume of distribution at steady state in dog at 0.5 mg/kg, iv; type: ADME, organism-based, Canis lupus familiaris; settings: in vivo, read-out: Vdss
Method in brief: (§1)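 Oral doses given as a suspension in aqueous 1% Tween 80 in 1% methylcellulose; IV doses formulated in 10% N,N-dimethylacetamide, 10% ethanol, 30% propylene glycol, 50% sterile water. Animals per species: mouse n = 2 (plasma from two mice at each time point), rat n = 2, dog n = 3, cynomolgus monkey n = 3.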

[3] = molecular target: Free fatty acid receptor 1 (Homo sapiens, UniProt O14842); assay: Partial agonist activity at human GPR40 expressed in CHO cells measured over 20 secs interval by luminometric analysis in presence of 100% human serum; type: cell-based
Sequence of Free fatty acid receptor 1 (Homo sapiens, UniProt O14842) (O14842 whole entry): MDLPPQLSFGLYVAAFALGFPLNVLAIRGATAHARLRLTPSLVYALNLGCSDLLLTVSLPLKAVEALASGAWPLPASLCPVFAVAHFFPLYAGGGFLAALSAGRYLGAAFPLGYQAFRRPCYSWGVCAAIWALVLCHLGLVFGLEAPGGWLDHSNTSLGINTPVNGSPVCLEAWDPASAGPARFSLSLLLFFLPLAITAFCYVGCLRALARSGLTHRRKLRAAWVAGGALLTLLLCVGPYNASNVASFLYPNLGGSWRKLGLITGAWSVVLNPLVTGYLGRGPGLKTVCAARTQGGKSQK
Method in brief: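 Aequorin chemiluminescence read-out of calcium flux in a CHO line stably transfected with human GPR40, giving EC50. Run in buffer containing 0.01% human serum albumin, or in 100% human serum to test activity with plasma proteins present.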

[4] = Half life in cynomolgus monkey at 0.5 mg/kg, iv; type: ADME, organism-based, Macaca fascicularis; settings: in vivo; method in brief: as §1
[5] = Oral bioavailability in rat at 2 mg/kg; type: ADME, organism-based; settings: in vivo; method in brief: as §1
[6] = molecular target: Free fatty acid receptor 1 (Mus musculus) (UniProt Q76JU9); assay: Agonist activity at mouse GPR40 in presence of 0.01% human serum albumin
Sequence of Free fatty acid receptor 1 (Mus musculus) (Q76JU9 whole entry): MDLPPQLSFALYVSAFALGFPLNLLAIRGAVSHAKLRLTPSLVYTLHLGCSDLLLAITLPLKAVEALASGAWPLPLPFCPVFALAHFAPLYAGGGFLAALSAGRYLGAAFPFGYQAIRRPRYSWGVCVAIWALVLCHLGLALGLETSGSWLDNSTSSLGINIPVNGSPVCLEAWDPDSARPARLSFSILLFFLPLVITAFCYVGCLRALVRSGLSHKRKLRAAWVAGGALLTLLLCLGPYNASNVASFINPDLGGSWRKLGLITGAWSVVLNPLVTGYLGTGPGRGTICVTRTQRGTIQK

[7] = Volume of distribution at steady state in cynomolgus monkey at 0.5 mg/kg, iv; type: ADME, organism-based, Macaca fascicularis; settings: in vivo, read-out: Vdss; method in brief: as §1
[8] = molecular target: T1, Peroxisome proliferator-activated receptor alpha (Homo sapiens) (UniProt Q07869); assay: Activity at PPARalpha (unknown origin) by cell based assay
T1 sequence (whole entry): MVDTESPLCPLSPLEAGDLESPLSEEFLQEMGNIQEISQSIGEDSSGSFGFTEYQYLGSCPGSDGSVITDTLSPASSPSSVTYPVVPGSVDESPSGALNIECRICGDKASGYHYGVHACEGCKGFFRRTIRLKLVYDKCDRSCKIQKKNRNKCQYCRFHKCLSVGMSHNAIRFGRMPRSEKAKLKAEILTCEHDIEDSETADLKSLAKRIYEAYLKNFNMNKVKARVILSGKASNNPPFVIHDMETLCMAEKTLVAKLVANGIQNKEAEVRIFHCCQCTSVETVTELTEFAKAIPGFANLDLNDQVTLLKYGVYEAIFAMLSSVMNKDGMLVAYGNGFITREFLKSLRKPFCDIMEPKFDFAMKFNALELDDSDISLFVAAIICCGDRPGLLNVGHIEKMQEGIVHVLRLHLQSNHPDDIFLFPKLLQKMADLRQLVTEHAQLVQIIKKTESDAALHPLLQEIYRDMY

[9] = Oral bioavailability in mouse at 5 mg/kg; type: ADME, organism-based; settings: in vivo; method in brief: as §1
[10] = Half life in dog at 0.5 mg/kg, iv; type: ADME, organism-based, Canis lupus familiaris; settings: in vivo; method in brief: as §1
[11] = Half life in rat at 0.5 mg/kg, iv; type: ADME, organism-based; settings: in vivo; method in brief: as §1
[12] = Cmax in cynomolgus monkey at 5 mg/kg, po; type: ADME, organism-based, Macaca fascicularis; design: dose 5 mg/kg, route oral; settings: in vivo; method in brief: as §1

Sequence of Free fatty acid receptor 1 (Rattus norvegicus, UniProt Q8K3T4) (Q8K3T4 whole entry): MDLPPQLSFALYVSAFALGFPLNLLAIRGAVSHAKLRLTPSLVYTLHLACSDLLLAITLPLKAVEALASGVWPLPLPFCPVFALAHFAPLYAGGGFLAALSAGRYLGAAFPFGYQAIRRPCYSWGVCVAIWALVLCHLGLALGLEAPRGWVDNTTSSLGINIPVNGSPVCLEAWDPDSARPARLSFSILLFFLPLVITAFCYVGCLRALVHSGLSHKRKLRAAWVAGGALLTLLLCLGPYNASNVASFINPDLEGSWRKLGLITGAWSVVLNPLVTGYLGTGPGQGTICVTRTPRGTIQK

## Cc1cc(Cl)ccc1-c1cccc(COc2ccc([C@H](CC(=O)O)c3nccn3C)cc2)c1
[1]
  EC50: 0.64 µM
[2]
  Vd: 0.58 L/kg
[3]
  EC50: 10 µM
[4]
  half-life: 7.6 h
[5]
  bioavailability: 43%
[6]
  Activity: inactive
[7]
  Vd: 1.6 L/kg
[8]
  Activity: inactive
[9]
  bioavailability: 100%
[10]
  half-life: 5.1 h
[11]
  half-life: 1.6 h
[12]
  Cmax: 1190 nM
